Bioassay records as filed in PubChem BioAssay.
GSTO1 counter – GSTO1 inhibition, counter-screen for RBBP9 inhibitors. recombinant GSTO1, activity-based probe fluorescence polarization. inhibition, % at 5.96 µM. actives 1.1% (n = 300,000). AID 1974;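 active means inhibition above the campaign mean inhibition plus 3 SD, cut at about 35% in these data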;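 further: 0% = GSTO1-1 with DMSO and 100% = wells lacking GSTO1-1 enzyme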
Target sequence (P78417 whole entry, looked up): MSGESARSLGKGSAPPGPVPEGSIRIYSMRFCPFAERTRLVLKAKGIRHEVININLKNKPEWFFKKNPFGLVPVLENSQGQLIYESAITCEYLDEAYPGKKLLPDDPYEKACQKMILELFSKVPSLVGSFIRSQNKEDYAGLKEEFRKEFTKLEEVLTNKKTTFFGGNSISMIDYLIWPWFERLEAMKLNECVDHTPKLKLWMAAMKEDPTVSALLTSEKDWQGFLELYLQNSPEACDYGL
PRMT1 FP inh – blocks human protein arginine methyltransferase 1; Q99873; recombinant PRMT1, activity-based probe fluorescence polarization; inhibition, % at 2.79 µM; actives 1.3% (n = 370,000);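 active means inhibition above about 21% made by adding two undisclosed values, limit read from the data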
SIAE inh – human SIAE inhibition, primary screen. actives 0.69% (n = 370,000). inhibition, % at 9.66 µM. Q9HAT2. AID 1053197. SIAE FP-Rh probe binding, fluorescence polarization;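 active means inhibition above a cutoff: mean of compounds within the control limits plus 3 SD of those, cut at about 17% in these data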;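 further: 0% = plate median of compound wells and 100% = probe without SIAE protein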
PAD4 inh – blocks human protein arginine deiminase 4. AID 485272. actives 0.41% (n = 330,000). recombinant PAD4, RCA probe fluorescence polarization. inhibition, % at 6.36 µM;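 active means percent inhibition above a cutoff equal to the mean of all tested compounds plus 3 SD, cut at about 15% in these data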;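 further: 0% = PAD4 with RCA probe and DMSO and 100% = probe without PAD4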
RBBP9 inhibitor – human RBBP9 hydrolase inhibition. inhibition, % at 7.94 µM. O75884. AID 1515. recombinant RBBP9, FP-Rh probe fluorescence polarization. actives 0.2% (n = 220,000);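 active means inhibition above the campaign mean of all tested compounds plus 3 SD, cut at about 14% in these data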;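 further: plate controls were DMSO wells with RBBP9 for no effect and wells lacking RBBP9 protein for full effect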
Target sequence (O75884 whole entry, looked up): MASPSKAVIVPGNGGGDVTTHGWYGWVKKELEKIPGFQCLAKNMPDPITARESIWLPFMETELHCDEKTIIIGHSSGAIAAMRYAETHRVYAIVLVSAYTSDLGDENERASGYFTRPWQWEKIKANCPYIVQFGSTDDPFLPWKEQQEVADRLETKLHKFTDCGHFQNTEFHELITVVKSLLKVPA
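Measured by – fluorescence polarization · Test system – RBBP9 protein · Input – 2.5 µM RBBP9 dispensing solution, before mixing · Measure – percent inhibition from mP, scaled between DMSO and no-protein wells · Benchmarks – DMSO-treated enzyme wells and wells lacking RBBP9 · Times – preincubation 30 min plus labeling 45 min at 25 °C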
GSTO1 confirm – GSTO1 (human) inhibition, confirmation. shares compounds with GSTO1 counter. recombinant GSTO1, probe fluorescence polarization. inhibition, % at 5.96 µM. actives 54% (n = 2,400). AID 2176;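 active means inhibition above the primary screen's cutoff, its mean inhibition plus 3 SD, cut at about 35% in these data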;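 further: loss of polarization as inhibitors block binding of rhodamine sulfonate ester activity probe; 0% = GSTO1 with DMSO and 100% = wells lacking GSTO1 enzyme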
GSTO1 ABPP inh – inhibitors of recombinant human GSTO1; shares compounds with GSTO1 counter; inhibition, % at 1 µM; actives 30% (n = 130); gel ABPP SE-Rh probe fluorescence;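 active means inhibition of the enzyme GSTO1 above about 75%, limit read from the data; inactive means inhibition below that limit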
Numbers without * were called inactive. Sampled rows, rich in hits. Any-hit rate of the full collection: about 2.7%.

What do the screens show for `COc1ccc(C(=O)N/N=C/c2c[nH]c3ccccc23)cc1`?
GSTO1 counter: -6; PRMT1 FP inh: 5; SIAE inh: 0; PAD4 inh: -4

What do the screens show for `CCOC(=O)N1CCN(C(=O)CCl)CC1`?
GSTO1 counter: 77*; PRMT1 FP inh: 4; SIAE inh: 4; PAD4 inh: 3; RBBP9 inhibitor: -8; GSTO1 confirm: 92*

How did O=C(Cc1c[nH]c2ccccc12)Nc1ccc(Nc2cccnc2)c(-c2ccc(OC(F)(F)F)cc2)c1 do in these assays?
PRMT1 FP inh: 8; SIAE inh: 8

How did O=C(O)C1Cc2ccccc2CN1C(=O)CCl (centres undefined) do in these assays?
GSTO1 counter: 70*; PRMT1 FP inh: 1; SIAE inh: 0; PAD4 inh: -10; RBBP9 inhibitor: -5; GSTO1 confirm: 98*; GSTO1 ABPP inh: 82*

How did Cc1nnc(SCC(=O)c2cc(C)n(-c3c(C)n(C)n(-c4ccccc4)c3=O)c2C)s1 do in these assays?
GSTO1 counter: 38*; PRMT1 FP inh: 1; SIAE inh: 0; PAD4 inh: 3; RBBP9 inhibitor: 2; GSTO1 confirm: 27

Results for NC1=C(Br)C(=O)c2ccccc2C1=O ?
GSTO1 counter: 66*; PRMT1 FP inh: 3; SIAE inh: -5; PAD4 inh: 4; RBBP9 inhibitor: 1; GSTO1 confirm: 28

How did COc1cc(/C=N/Nc2nc3ccccc3s2)cc([N+](=O)[O-])c1O do in these assays?
GSTO1 counter: 48*; PRMT1 FP inh: 6; SIAE inh: -7; PAD4 inh: -3; RBBP9 inhibitor: -13; GSTO1 confirm: 50*

What do the screens show for `CC(=O)c1ccc(NC(=O)c2ccc3nc(-c4ccco4)c(-c4ccco4)nc3c2)cc1`?
GSTO1 counter: 68*; PAD4 inh: -16; RBBP9 inhibitor: -2; GSTO1 confirm: 29

What do the screens show for `CC(C)(C)c1ccc(O)c(N)c1`?
GSTO1 counter: 38*; PAD4 inh: -15; RBBP9 inhibitor: -9; GSTO1 confirm: 1

Results for C#CC(=O)N(c1cc(OC)ccc1OC)C(C(=O)NC1CCCC1)c1cccs1 (centres undefined) ?
GSTO1 counter: 65*; PAD4 inh: 0; RBBP9 inhibitor: 0; GSTO1 confirm: 68*

How did Cc1c(N=c2c(=O)c3ccccc3c2=O)c(=O)n(-c2ccccc2)n1C do in these assays?
GSTO1 counter: 57*; PAD4 inh: -6; GSTO1 confirm: 77*

How did Cc1ccc(/C=C/C(=O)NCCc2c[nH]c3ccccc23)o1 do in these assays?
GSTO1 counter: 7; PRMT1 FP inh: 5; SIAE inh: -1; PAD4 inh: 1; RBBP9 inhibitor: -2

What do the screens show for `CC(C)c1nnc(NC(=O)CCS(=O)(=O)c2nc(-c3cccs3)cc(C(F)(F)F)n2)s1`?
GSTO1 counter: -27; PRMT1 FP inh: 8; SIAE inh: -3; PAD4 inh: -1; RBBP9 inhibitor: -6

How did CC(=O)c1c(C)[nH]c(=S)c(C#N)c1-c1ccc(Cl)cc1 do in these assays?
GSTO1 counter: 3; PRMT1 FP inh: -1; SIAE inh: -3; PAD4 inh: -6; RBBP9 inhibitor: -5

What do the screens show for `CC(C)c1ccc(NC(=O)Cc2cn(C)c3ccccc23)cc1`?
GSTO1 counter: 3; PRMT1 FP inh: -2; SIAE inh: 3; PAD4 inh: -1; RBBP9 inhibitor: -4

What do the screens show for `CC1(OC(=O)C2CCCC2)C(=O)C=C2C=C(c3ccsc3)N(C3CCCCC3)C=C2C1=O` (centres undefined)?
GSTO1 counter: 43*; PRMT1 FP inh: 2; SIAE inh: 13; PAD4 inh: -5; GSTO1 confirm: 18

What do the screens show for `O=C(CCCCCNC(=O)N1CCn2c1nc1ccccc12)NCCc1ccccc1`?
GSTO1 counter: -2; PRMT1 FP inh: 2; SIAE inh: 3; PAD4 inh: -1

How did O=S(=O)(c1ccccc1)N(CC1CO1)c1cccc2ccccc12 (centres undefined) do in these assays?
GSTO1 counter: 75*; PRMT1 FP inh: -2; SIAE inh: -9; PAD4 inh: -4; RBBP9 inhibitor: -12; GSTO1 confirm: 90*; GSTO1 ABPP inh: 20

Results for COc1ccc(OC)c(C(C)NS(=O)(=O)c2cccs2)c1 (centres undefined) ?
PRMT1 FP inh: 6; SIAE inh: 4; PAD4 inh: -4

What do the screens show for `O=S(=O)(c1ccccc1)N(c1ccccc1)S(=O)(=O)c1ccccc1`?
PRMT1 FP inh: -2; SIAE inh: 3

Results for CC(=O)C1=C(C)N(Cc2ccccc2)C(=O)N[C@H]1c1cccc(F)c1 ?
GSTO1 counter: 7; PRMT1 FP inh: 0; SIAE inh: 6; PAD4 inh: 4

How did Cc1csc(=Nc2c(C)n(C)n(-c3ccccc3)c2=O)n1-c1ccccc1 do in these assays?
GSTO1 counter: -6; PRMT1 FP inh: -2; SIAE inh: 4; PAD4 inh: 0; RBBP9 inhibitor: -6

How did Cc1ccc(C=C2C(Cl)=C(Cl)C(Cl)=C2Cl)cc1 do in these assays?
GSTO1 counter: 45*; PAD4 inh: 2; RBBP9 inhibitor: 13; GSTO1 confirm: 15

Results for CC(=O)C1=C(c2ccc(Br)cc2)C(=O)c2ccccc2C1=O ?
GSTO1 counter: 39*; PRMT1 FP inh: 14; SIAE inh: 16; PAD4 inh: -6; RBBP9 inhibitor: -4; GSTO1 confirm: 3

Results for Cc1cc(C)c[n+](C2=C([O-])c3ccccc3C(=O)/C2=N\S(=O)(=O)c2cccs2)c1 ?
GSTO1 counter: 81*; PRMT1 FP inh: -2; SIAE inh: 0; PAD4 inh: -16; RBBP9 inhibitor: -7; GSTO1 confirm: 88*

Results for O=C(c1ccc2nc(-c3ccco3)c(-c3ccco3)nc2c1)N1CCN(c2ncccn2)CC1 ?
GSTO1 counter: 68*; PRMT1 FP inh: 35*; SIAE inh: 35*; PAD4 inh: -6; RBBP9 inhibitor: 1; GSTO1 confirm: 22

Results for CCOc1ccc(N=c2scc(-c3ccccc3)n2CCO)cc1 ?
GSTO1 counter: 10; PRMT1 FP inh: 13; SIAE inh: 4; PAD4 inh: 2; RBBP9 inhibitor: -3

What do the screens show for `COc1cc(C2Nc3cccc4cccc(c34)N2)cc(OC)c1OC(C)=O`?
GSTO1 counter: 49*; PRMT1 FP inh: 7; SIAE inh: 5; PAD4 inh: -7; RBBP9 inhibitor: 2; GSTO1 confirm: 4
